ChEMBL document CHEMBL3351575, “Halogenated diarylacetylenes repress c-myc expression in cancer cells” (Bioorg Med Chem Lett, 2014)
Active and inactive are the calls of the source. No cut-off for these calls is given here.

Tests used:
Assay type in all cases: functional, cell-based
[1] = Antiproliferative activity against human LS 174T cells after 4 days by Vi-Cell cell viability analyzer; conditions: LS174T, 96 h
LS174T [2] = assay: Induction of p21([…]/Cip1) expression in human LS 174T cells at 1 uM after 36 hrs by Western blotting analysis
Outline: (§1)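 LS174T colon cancer cells exposed to each diarylacetylene at 1 μM for 36 h, alongside a DMSO vehicle control and a reference compound; cell lysates then probed by western blot, with β-tubulin as the loading control.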

LS174T [3] = assay: Inhibition of c-myc expression in human LS 174T cells at 1 uM after 36 hrs by Western blotting analysis; outline: as §1

For CN(C)c1ccc(C#Cc2c(F)cccc2Cl)cc1, the IC50 [1] was 19 nM, the Activity (LS174T [2]) was “Active” and the inhibition (LS174T [3]) was “Active”.
In the case of Nc1ccc(C#Cc2c(F)cccc2F)cc1, the IC50 [1] is reported as 55 nM.
Compound CN(C)c1ccc(C#Cc2cc(F)cc(F)c2)cc1 has an IC50 [1] greater than 3000 nM.
With CN(C)c1ccc(C#Cc2ccccc2Cl)cc1 the IC50 [1] was 31 nM, the Activity (LS174T [2]) was “Active” and the inhibition (LS174T [3]) was “Active”.
In the case of CN(C)c1ccc(/C=C/c2c(F)cccc2F)cc1, the IC50 [1] is reported as 59 nM, the Activity (LS174T [2]) is reported as “Active” and the inhibition (LS174T [3]) is reported as “Active”.
With CN(C)c1ccc(C#Cc2ccc(F)cc2)cc1 the IC50 [1] was greater than 3000 nM, the Activity (LS174T [2]) was “Active” and the inhibition (LS174T [3]) was “Active”.
For CN(C)c1ccc(C#Cc2ccccc2F)cc1, the IC50 [1] was 39 nM, the Activity (LS174T [2]) was “Active” and the inhibition (LS174T [3]) was “Active”.
CN(C)c1ccc(C#Cc2cc(F)ccc2F)cc1 gave an IC50 [1] of 55 nM.
In the case of CN(C)c1ccc(C#Cc2ccc(F)c(F)c2)cc1, the IC50 [1] is reported as greater than 3000 nM, the Activity (LS174T [2]) is reported as “Active” and the inhibition (LS174T [3]) is reported as “Active”.
For CN(C)c1ccc(C#Cc2c(F)cccc2F)cc1, the IC50 [1] was 23 nM, the Activity (LS174T [2]) was “Active” and the inhibition (LS174T [3]) was “Active”.
For CN(C)c1ccc(C#Cc2c(Cl)cccc2Cl)cc1, the IC50 [1] was 52 nM, the Activity (LS174T [2]) was “Active” and the inhibition (LS174T [3]) was “Active”.
In the case of CN(C)c1ccc(C#Cc2ccc(F)cc2F)cc1, the IC50 [1] is reported as 56 nM.
In the case of CN(C)c1ccc(C#Cc2cccc(F)c2)cc1, the IC50 [1] is reported as greater than 3000 nM, the Activity (LS174T [2]) is reported as “Active” and the inhibition (LS174T [3]) is reported as “Active”.
Compound CN(C)c1ccc(C#Cc2cccc(F)c2F)cc1 has an IC50 [1] of 119 nM.
For CN(C)c1ccc(C#Cc2ccccc2)cc1, the IC50 [1] was greater than 3000 nM, the Activity (LS174T [2]) was “Active” and the inhibition (LS174T [3]) was “Active”.
With CNc1ccc(C#Cc2c(F)cccc2F)cc1 the IC50 [1] was 23 nM, the Activity (LS174T [2]) was “Active” and the inhibition (LS174T [3]) was “Active”.
